Assay results reported in ChEMBL document CHEMBL5058577, “EUbOPEN Chemogenomics Library 2 (Multiplex)” (2022).

System: U2OS
Assay: Multiplex assay against U2OS
Format: toxicity, cell-based
Conditions: human
Summary of the method: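 With compound added, live cells were imaged on a CQ1 microscope at 37°C and 5% CO2; staining with Hoechst33342, BioTracker Green Microtubule Cytoskeleton Dye, MitoTracker Red and Annexin V Alexa Fluor 680 had been done at seeding. The CellPathfinder machine-learning gating scheme split cells into Hoechst high-intensity objects or normal cells, normal cells into healthy, pyknosed or fragmented nuclei, and pyknosed cells into mitotic or apoptotic. The tubulin, mitochondrial-mass and membrane-permeability phenotypes are per cents of healthy-nucleus cells.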

[1] = 12 h, 1 µM, compound concentration 1 uM, replicate 1
[2] = 12 h, 1 µM, compound concentration 1 uM, replicate 2
[3] = 12 h, 10 µM, compound concentration 10 uM, replicate 1
[4] = 12 h, 10 µM, compound concentration 10 uM, replicate 2
[5] = 24 h, 1 µM, compound concentration 1 uM, replicate 1
[6] = 24 h, 1 µM, compound concentration 1 uM, replicate 2
[7] = 24 h, 10 µM, compound concentration 10 uM, replicate 1
[8] = 24 h, 10 µM, compound concentration 10 uM, replicate 2
[9] = 48 h, 1 µM, compound concentration 1 uM, replicate 1
[10] = 48 h, 1 µM, compound concentration 1 uM, replicate 2
[11] = 48 h, 10 µM, compound concentration 10 uM, replicate 1
[12] = 48 h, 10 µM, compound concentration 10 uM, replicate 2

## COC[C@@H](c1ccc(C(F)(F)F)cc1)N1CCN(C2(C)CCN(C(=O)c3c(C)ncnc3C)CC2)C[C@@H]1C.O=C(O)/C=C\C(=O)O [VICRIVIROC MALEATE]
[1]
  Population Apoptotic (%): 82%
  Population Fragmented Nuclei (%): 34%
  Population Healthy Nuclei (%): 54%
  Population Hoechst High Intensity Objects (%): 4%
  Population Membrane Permeable-Phenotype (%): 8%
  Population Mitochondria Different-Phenotype (%): 4%
  Population Mitotic Cells (%): 17%
  Population Normal (%): 95%
  Population Pyknosed Nuclei (%): 11%
  Population Tubulin-Different-Phenotype (%): 3%
  Total Cell Count: 261
[2]
  Population Apoptotic (%): 81%
  Population Fragmented Nuclei (%): 21%
  Population Healthy Nuclei (%): 67%
  Population Hoechst High Intensity Objects (%): 2%
  Population Membrane Permeable-Phenotype (%): 11%
  Population Mitochondria Different-Phenotype (%): 14%
  Population Mitotic Cells (%): 18%
  Population Normal (%): 97%
  Population Pyknosed Nuclei (%): 10%
  Population Tubulin-Different-Phenotype (%): 7%
  Total Cell Count: 105
[3]
  Population Apoptotic (%): 86%
  Population Fragmented Nuclei (%): 26%
  Population Healthy Nuclei (%): 65%
  Population Hoechst High Intensity Objects (%): 1%
  Population Membrane Permeable-Phenotype (%): 13%
  Population Mitochondria Different-Phenotype (%): 3%
  Population Mitotic Cells (%): 13%
  Population Normal (%): 98%
  Population Pyknosed Nuclei (%): 8%
  Population Tubulin-Different-Phenotype (%): 3%
  Total Cell Count: 270
[4]
  Population Apoptotic (%): 33%
  Population Fragmented Nuclei (%): 28%
  Population Hoechst High Intensity Objects (%): 2%
  Population Membrane Permeable-Phenotype (%): 5%
  Population Mitochondria Different-Phenotype (%): 6%
  Population Mitotic Cells (%): 66%
  Population Normal (%): 97%
  Population Pyknosed Nuclei (%): 6%
  Population Tubulin-Different-Phenotype (%): 6%
  Total Cell Count: 91
[5]
  Population Apoptotic (%): 77%
  Population Fragmented Nuclei (%): 25%
  Population Healthy Nuclei (%): 67%
  Population Hoechst High Intensity Objects (%): 3%
  Population Membrane Permeable-Phenotype (%): 5%
  Population Mitochondria Different-Phenotype (%): 3%
  Population Mitotic Cells (%): 22%
  Population Normal (%): 96%
  Population Pyknosed Nuclei (%): 7%
  Population Tubulin-Different-Phenotype (%): 2%
  Total Cell Count: 301
[6]
  Population Apoptotic (%): 93%
  Population Fragmented Nuclei (%): 20%
  Population Healthy Nuclei (%): 64%
  Population Hoechst High Intensity Objects (%): 4%
  Population Membrane Permeable-Phenotype (%): 10%
  Population Mitochondria Different-Phenotype (%): 14%
  Population Mitotic Cells (%): 6%
  Population Normal (%): 95%
  Population Pyknosed Nuclei (%): 15%
  Population Tubulin-Different-Phenotype (%): 10%
  Total Cell Count: 111
[7]
  Population Apoptotic (%): 80%
  Population Fragmented Nuclei (%): 25%
  Population Healthy Nuclei (%): 68%
  Population Hoechst High Intensity Objects (%): 1%
  Population Membrane Permeable-Phenotype (%): 3%
  Population Mitochondria Different-Phenotype (%): 3%
  Population Mitotic Cells (%): 19%
  Population Normal (%): 98%
  Population Pyknosed Nuclei (%): 6%
  Population Tubulin-Different-Phenotype (%): 2%
  Total Cell Count: 326
[8]
  Population Apoptotic (%): 83%
  Population Membrane Permeable-Phenotype (%): 4%
  Population Mitochondria Different-Phenotype (%): 2%
  Population Mitotic Cells (%): 16%
  Population Tubulin-Different-Phenotype (%): 7%
  Total Cell Count: 99
[9]
  Population Apoptotic (%): 78%
  Population Fragmented Nuclei (%): 20%
  Population Healthy Nuclei (%): 68%
  Population Hoechst High Intensity Objects (%): 3%
  Population Membrane Permeable-Phenotype (%): 3%
  Population Mitochondria Different-Phenotype (%): 2%
  Population Mitotic Cells (%): 21%
  Population Normal (%): 96%
  Population Pyknosed Nuclei (%): 10%
  Population Tubulin-Different-Phenotype (%): 1%
  Total Cell Count: 416
[10]
  Population Apoptotic (%): 93%
  Population Fragmented Nuclei (%): 25%
  Population Healthy Nuclei (%): 62%
  Population Hoechst High Intensity Objects (%): 1%
  Population Membrane Permeable-Phenotype (%): 13%
  Population Mitochondria Different-Phenotype (%): 11%
  Population Mitotic Cells (%): 6%
  Population Normal (%): 98%
  Population Pyknosed Nuclei (%): 11%
  Population Tubulin-Different-Phenotype (%): 10%
  Total Cell Count: 142
[11]
  Population Apoptotic (%): 80%
  Population Fragmented Nuclei (%): 19%
  Population Healthy Nuclei (%): 70%
  Population Hoechst High Intensity Objects (%): 2%
  Population Membrane Permeable-Phenotype (%): 3%
  Population Mitochondria Different-Phenotype (%): 2%
  Population Mitotic Cells (%): 20%
  Population Normal (%): 97%
  Population Pyknosed Nuclei (%): 9%
  Population Tubulin-Different-Phenotype (%): 1%
  Total Cell Count: 437
[12]
  Population Apoptotic (%): 93%
  Population Fragmented Nuclei (%): 18%
  Population Healthy Nuclei (%): 68%
  Population Hoechst High Intensity Objects (%): 5%
  Population Mitochondria Different-Phenotype (%): 6%
  Population Mitotic Cells (%): 6%
  Population Normal (%): 94%
  Population Pyknosed Nuclei (%): 12%
  Population Tubulin-Different-Phenotype (%): 6%
  Total Cell Count: 140
